Experimental data published in ChEMBL document CHEMBL5543124, “Lead Compound Development of SRC-3 Inhibitors with Improved Pharmacokinetic Properties and Anticancer Efficacy” (J Med Chem, 2024).

Key:
MCF7 = assay: Cytotoxicity against human MCF7 cells assessed as inhibition of cell growth incubated for 72 hrs by MTT assay; type: functional, cell-based; settings: MCF7, 72 h
[1] = Half life in human liver microsomes at 1 uM incubated for 30 mins in presence of NADPH by LC-MS/MS analysis; type: ADME, Microsome; settings: 0.5 h
Method in brief: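 Human liver microsomes (1 mg/mL final) in 100 mM phosphate buffer with or without NADPH; compound at 1 μM final, 37 °C. Samples taken at 0, 5, 10, 20, 30 min (0 and 30 min without NADPH), quenched with cold acetonitrile containing internal standards, analysed by LC-MS/MS; verapamil as control.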

[2] = Stability in CD-1 mouse plasma at 37.7 micromol/kg,ip administration measured after 22 hrs by LC-MS/MS analysis; type: ADME, cell-free; settings: at 37.7 µmol/kg
Method in brief: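 Female CD-1 mice (n=3) dosed i.p. at 37.7 μmol/kg (equimolar across compounds). Blood (20 μL) drawn at 0.25, 5 and 22 h and processed to plasma. Drug levels quantified by LC-MS/MS.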

[3] = Cytotoxicity against CD-1 mouse Primary hepatocyte assessed as inhibition of cell growth incubated for 72 hrs by MTT assay; type: toxicity, cell-based; settings: primary hepatocytes
[4] = Half life in CD-1 mouse at 1 mg/kg,iv administration measured upto 48 hrs by LC-MS/MS analysis; type: ADME, organism-based; settings: in vivo
Method in brief: (§1)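 Single intravenous bolus in ICR male mice (n = 3, 6 weeks); dosing solution 0.5 mg/mL in 20% DMSO, 16% PEG, 4% dextrose in PBS. Tail-vein blood (10 μL) taken at 2, 5, 15, 30 min and 1, 2, 4, 8, 24, 48 h. Plasma quantified by LC-MS/MS against a 0.5–1000 ng/mL calibration; parameters from non-compartmental analysis.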

[5] = Tmax in CD-1 mouse at 1 mg/kg,iv administration measured upto 48 hrs by LC-MS/MS analysis; type: ADME, organism-based; settings: in vivo
Method in brief: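 Male ICR mice (n=3, 6 weeks) given 1 mg/kg i.v. from a 0.5 mg/mL solution in 20% DMSO/16% PEG/4% dextrose in PBS. Tail-vein blood (10 μL) drawn at 2, 5, 15 and 30 min and at 1, 2, 4, 8, 24 and 48 h. Plasma quantified by LC-MS/MS against 0.5–1000 ng/mL calibration standards with QC samples. Parameters from non-compartmental analysis.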

[6] = Cmax in CD-1 mouse at 1 mg/kg,iv administration measured upto 48 hrs by LC-MS/MS analysis; type: ADME, organism-based; settings: in vivo; method in brief: as §1
[7] = AUC (0 to t) in CD-1 mouse at 1 mg/kg,iv administration measured upto 48 hrs by LC-MS/MS analysis; type: ADME, organism-based; settings: in vivo; method in brief: as §1
[8] = Clearance in CD-1 mouse at 1 mg/kg,iv administration measured upto 48 hrs by LC-MS/MS analysis; type: ADME, organism-based; settings: in vivo; method in brief: as §1
[9] = Half life in CD-1 mouse at 10 mg/kg,po administration measured upto 48 hrs by LC-MS/MS analysis; type: ADME, organism-based; settings: in vivo
Method in brief: (§2)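 Oral gavage in ICR male mice (n = 3); dosing solution 1 mg/mL in 20% DMSO, 16% PEG, 4% dextrose in PBS. Tail-vein blood (10 μL) taken at 15, 30 min and 1, 2, 4, 8, 24, 48 h. Plasma quantified by LC-MS/MS against a 0.5–1000 ng/mL calibration; parameters from a non-compartmental extravascular model.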

[10] = Tmax in CD-1 mouse at 10 mg/kg,po administration measured upto 48 hrs by LC-MS/MS analysis; type: ADME, organism-based; settings: in vivo
Method in brief: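 Male ICR mice (n=3) dosed by oral gavage at 10 mg/kg from a 1 mg/mL solution in 20% DMSO/16% PEG/4% dextrose in PBS. Tail-vein blood (10 μL) drawn at 15 and 30 min and at 1, 2, 4, 8, 24 and 48 h. Plasma quantified by LC-MS/MS against calibration standards. Parameters from non-compartmental extravascular model.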

[11] = Cmax in CD-1 mouse at 10 mg/kg,po administration measured upto 48 hrs by LC-MS/MS analysis; type: ADME, organism-based; settings: in vivo; method in brief: as §2
[12] = AUC (0 to t) in CD-1 mouse at 10 mg/kg,po administration measured upto 48 hrs by LC-MS/MS analysis; type: ADME, organism-based; settings: in vivo; method in brief: as §2
[13] = Oral bioavailability in CD-1 mouse at 10 mg/kg administration measured upto 48 hrs by LC-MS/MS analysis; type: ADME, organism-based; settings: in vivo
[14] = molecular target: Prostaglandin G/H synthase 1 (Homo sapiens, UniProt P23219); assay: Inhibition of COX1 (unknown origin); type: toxicity
Prostaglandin G/H synthase 1, sequence (P23219 whole entry): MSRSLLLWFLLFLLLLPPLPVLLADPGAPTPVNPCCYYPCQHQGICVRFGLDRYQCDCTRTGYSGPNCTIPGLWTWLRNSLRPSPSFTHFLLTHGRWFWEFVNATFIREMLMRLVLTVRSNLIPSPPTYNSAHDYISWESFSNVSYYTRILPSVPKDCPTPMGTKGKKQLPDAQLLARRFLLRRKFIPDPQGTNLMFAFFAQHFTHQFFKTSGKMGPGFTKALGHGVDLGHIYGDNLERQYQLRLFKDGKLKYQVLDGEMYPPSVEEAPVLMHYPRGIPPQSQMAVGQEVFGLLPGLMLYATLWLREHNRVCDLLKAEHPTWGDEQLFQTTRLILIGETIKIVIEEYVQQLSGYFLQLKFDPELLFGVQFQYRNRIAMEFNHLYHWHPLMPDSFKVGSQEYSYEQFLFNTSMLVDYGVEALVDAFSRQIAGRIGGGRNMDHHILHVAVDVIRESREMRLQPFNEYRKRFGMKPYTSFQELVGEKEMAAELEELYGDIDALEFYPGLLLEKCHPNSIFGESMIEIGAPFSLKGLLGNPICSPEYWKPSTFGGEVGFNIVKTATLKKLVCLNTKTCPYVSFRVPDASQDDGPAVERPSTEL
Method in brief: (§3)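 Tested in a commercial off-target safety screening panel of 78 targets. Values reported as RC50, taken as IC50 except for agonist mode, where RC50 is EC50.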

[15] = molecular target: T1, Prostaglandin G/H synthase 2 (Homo sapiens, UniProt P35354); assay: Inhibition of COX2 (unknown origin); type: toxicity; method in brief: as §3
T1 sequence (P35354 whole entry): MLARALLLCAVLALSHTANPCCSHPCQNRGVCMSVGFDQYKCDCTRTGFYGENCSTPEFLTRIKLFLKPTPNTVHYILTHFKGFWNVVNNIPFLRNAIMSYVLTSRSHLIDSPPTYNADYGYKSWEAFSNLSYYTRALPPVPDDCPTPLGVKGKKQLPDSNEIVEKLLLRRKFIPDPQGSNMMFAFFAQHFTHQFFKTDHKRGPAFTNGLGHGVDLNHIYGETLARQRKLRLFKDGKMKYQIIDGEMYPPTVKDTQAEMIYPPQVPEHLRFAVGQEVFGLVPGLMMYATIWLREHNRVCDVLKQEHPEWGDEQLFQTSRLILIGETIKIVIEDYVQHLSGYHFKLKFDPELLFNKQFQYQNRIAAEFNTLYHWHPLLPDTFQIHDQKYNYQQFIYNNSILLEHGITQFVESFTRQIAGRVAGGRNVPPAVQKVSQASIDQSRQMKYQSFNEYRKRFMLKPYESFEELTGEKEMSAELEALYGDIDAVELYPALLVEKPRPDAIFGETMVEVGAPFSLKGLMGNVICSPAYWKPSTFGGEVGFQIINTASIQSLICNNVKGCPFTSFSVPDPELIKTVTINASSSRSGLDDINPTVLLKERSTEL

[16] = molecular target: Voltage-gated inwardly rectifying potassium channel KCNH2 (Homo sapiens, UniProt Q12809); assay: Inhibition of hERG transfected in HEK293 cells by patch clamp assay; type: toxicity, cell-based
Voltage-gated inwardly rectifying potassium channel KCNH2, sequence (Q12809 whole entry): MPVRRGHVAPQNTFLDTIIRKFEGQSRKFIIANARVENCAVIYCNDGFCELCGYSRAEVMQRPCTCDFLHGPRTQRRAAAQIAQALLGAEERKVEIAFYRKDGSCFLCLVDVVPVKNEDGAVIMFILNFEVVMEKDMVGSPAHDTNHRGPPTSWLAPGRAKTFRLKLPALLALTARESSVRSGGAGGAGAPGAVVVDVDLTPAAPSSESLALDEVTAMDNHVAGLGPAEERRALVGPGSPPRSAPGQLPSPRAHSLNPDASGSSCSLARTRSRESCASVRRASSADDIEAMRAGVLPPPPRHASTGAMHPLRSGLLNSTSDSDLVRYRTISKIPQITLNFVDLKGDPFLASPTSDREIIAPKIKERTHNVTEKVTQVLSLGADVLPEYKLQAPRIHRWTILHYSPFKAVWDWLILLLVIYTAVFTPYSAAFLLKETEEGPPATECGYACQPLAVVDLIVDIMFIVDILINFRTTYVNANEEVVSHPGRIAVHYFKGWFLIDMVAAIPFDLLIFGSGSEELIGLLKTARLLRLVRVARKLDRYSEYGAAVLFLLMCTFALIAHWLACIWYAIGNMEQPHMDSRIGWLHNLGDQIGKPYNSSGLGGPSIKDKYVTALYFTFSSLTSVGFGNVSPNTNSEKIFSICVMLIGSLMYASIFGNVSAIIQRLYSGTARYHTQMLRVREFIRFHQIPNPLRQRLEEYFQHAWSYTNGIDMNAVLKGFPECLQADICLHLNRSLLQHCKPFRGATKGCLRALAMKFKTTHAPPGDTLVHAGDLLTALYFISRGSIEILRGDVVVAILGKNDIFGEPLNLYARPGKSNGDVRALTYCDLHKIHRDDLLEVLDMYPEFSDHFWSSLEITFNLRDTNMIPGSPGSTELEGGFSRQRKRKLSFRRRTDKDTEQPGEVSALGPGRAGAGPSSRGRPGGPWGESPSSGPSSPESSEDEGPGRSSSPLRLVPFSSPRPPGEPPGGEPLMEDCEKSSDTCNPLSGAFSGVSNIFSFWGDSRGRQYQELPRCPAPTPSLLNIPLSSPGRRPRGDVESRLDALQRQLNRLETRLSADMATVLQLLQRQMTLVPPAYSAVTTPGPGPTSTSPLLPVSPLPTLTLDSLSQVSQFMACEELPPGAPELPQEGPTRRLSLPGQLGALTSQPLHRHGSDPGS

hERG (KCNH2) = hERG (KCNH2) (Homo sapiens, UniProt Q12809); assay: Inhibition of hERG transfected in HEK293 cells at 30 uM by patch clamp assay relative to control; type: toxicity, cell-based; settings: HEK293 cells transfected with hERG
hERG (KCNH2), sequence (Q12809 whole entry): as above

[17] = Drug concentration in CD-1 mouse plasma at 37.7 micromol/kg,ip administration measured after 22 hrs by LC-MS/MS analysis; type: ADME, cell-free; settings: dose 37.7 µmol/kg
Method in brief: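 Female CD-1 mice (n = 3) dosed ip at 37.7 μmol/kg. Blood (20 μL) taken at 0.25, 5 and 22 h, processed to plasma, and drug quantified by LC-MS/MS.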

[18] = Stability in human plasma incubated upto 150 mins; type: ADME, cell-free; settings: 2.5 h
[19] = Toxicity in mouse assessed as mild stress at 100 mg/kg,po administration for 4 weeks; type: organism-based; settings: in vivo, 672 h
Method in brief: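 Mice dosed orally at up to 100 mg/kg, the highest dose tested. Observed for signs of stress.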

[20] = Toxicity in mouse assessed as body weight loss at 50 mg/kg,po administration for 4 weeks; type: organism-based; settings: in vivo, 672 h
Method in brief: (§4)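 Mice dosed orally once daily at 50 or 100 mg/kg for 4 weeks. Body weight monitored throughout.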

[21] = Toxicity in mouse assessed as body weight loss at 100 mg/kg,po administration for 4 weeks; type: organism-based; settings: in vivo, 672 h; method in brief: as §4
CYP1A2 = assay: Stability in human liver microsomes assessed as CYP1A2-mediated drug metabolism incubated for 1 hr; type: ADME, Microsome; settings: read-out: Drug metabolism

## C/C(=N\Oc1nc2ccccc2n1C)c1ccccn1
MCF7
  IC50: > 1000 nM

## C/C(=N\Nc1nc2ccccc2n1C)c1ccc(F)cn1
MCF7
  IC50: 5.4 nM
[1]
  t1/2: 4.93 min
[2]
  Stability: Stable

## C/C(=N\N=c1/[nH]c2cc(F)c(F)cc2n1C)c1ccc(-c2nnn[nH]2)cn1
MCF7
  IC50: > 1000 nM

## C/C(=N\N=c1/sc2ccccc2n1C)c1ccc(F)cn1
MCF7
  IC50: > 1000 nM

## C/C(=N\N=c1/[nH]c2cc(F)c(F)cc2n1C)c1ccccn1
MCF7
  IC50: 6.3 nM

## C/C(=N\N=c1/[nH]c2cc(F)c(F)cc2n1C)c1ccc(C(=O)O)cn1
MCF7
  IC50: > 1000 nM

## COC(=O)c1ccc(/C(C)=N/N=c2\[nH]c3cc(F)c(F)cc3n2C)nc1
MCF7
  IC50: 2.9 nM

## Cn1c(N2N=C(c3ccccn3)CC2=O)nc2ccccc21
MCF7
  IC50: > 1000 nM

## C/C(=N\N=c1/[nH]c2cc(F)c(F)cc2n1C)c1ccncn1
MCF7
  IC50: 10.7 nM

## C/C(=N\N=c1/[nH]c2cc(F)c(F)cc2n1C)c1ccc(C(=O)N2CCOCC2)cn1
MCF7
  IC50: 44.7 nM

## C/C(=N\N=c1/[nH]c2cc(F)c(F)cc2n1C)c1cn(C)cn1
MCF7
  IC50: > 1000 nM

## C/C(=N\N=c1/[nH]c2cc(F)c(F)cc2n1C)c1cccs1
MCF7
  IC50: > 1000 nM

## C/C(=N\N=c1/[nH]c2cc(F)c(F)cc2n1C)c1cccnc1
MCF7
  IC50: > 1000 nM

## C/C(=N\N=c1/[nH]c2cc(F)c(F)cc2n1C)c1ccc(C(N)=O)cn1
MCF7
  IC50: 2.7 nM

## C/C(=N\Nc1nc2cc(F)c(F)cc2n1C)c1ncccn1
[3]
  IC50 at 72 h: > 1000 nM
[4]
  t1/2: 195 min
[5]
  Tmax: 1.98 min
[6]
  Cmax: 552 ng/mL
[7]
  AUCt: 87.6 ng·h/mL
[8]
  clearance: 176 mL/min/kg
[9]
  t1/2: 545 min
[10]
  Tmax: 15 min
[11]
  Cmax: 89 ng/mL
[12]
  AUCt: 477 ng·h/mL
[13]
  F: 54.4%
[14]
  IC50: 2900 nM
[15]
  IC50: 2400 nM
[16]
  IC50: > 30000 nM
hERG (KCNH2)
  inhibition at 30 µM: < 50%
[1]
  t1/2: 3.71 min
[17]
  concentration at 22 h: 117 nM
[18]
  Stability: Stable
[19]
  Activity: Non-Toxic
[20]
  Activity: Non-Toxic
[21]
  Activity: Non-Toxic
[2]
  Stability: Stable
CYP1A2
  metabolised at 1 h: 98%

## C/C(=N\N=c1/[nH]c2cc(F)c(F)cc2n1C)c1ccncc1
MCF7
  IC50: > 1000 nM

## C/C(=N\N=c1/[nH]c2cc(Cl)c(Cl)cc2n1C)c1ccc(F)cn1
MCF7
  IC50: 18 nM

## C/C(=N\N=c1/[nH]c2cc(F)c(F)cc2n1C)c1ccc(-c2cnn(C)c2)cn1
MCF7
  IC50: 6.7 nM

## C/C(=N\N=c1n(C)c2ccccc2n1C)c1ccc(F)cn1
MCF7
  IC50: > 1000 nM

## C/C(=N\Nc1nc2ccccc2n1C)c1ccccn1
MCF7
  IC50: 22 nM
[1]
  t1/2: 3 min

## C/C(=N\N=c1/[nH]c2cc(F)c(F)cc2n1C)c1ccc(OCCCS(C)(=O)=O)cn1
MCF7
  IC50: 249 nM

## C/C(=N\N=c1/[nH]c2cc(F)c(F)cc2n1C)c1ccccc1
MCF7
  IC50: > 1000 nM

## C/C(=N\N=c1/[nH]c2cc(F)c(F)cc2n1C)c1cocn1
MCF7
  IC50: > 1000 nM

## C/C(=N\Nc1nc2cc(F)ccc2n1C)c1ccc(F)cn1
MCF7
  IC50: 2.5 nM
[1]
  t1/2: 5.76 min
[2]
  Stability: Stable

## Cn1c(NNC(=O)c2ccccn2)nc2ccccc21
MCF7
  IC50: 494 nM

## C/C(=N\N=c1/[nH]c2cc(F)c(F)cc2n1C)c1ccc(OCCCN2CCOCC2)cn1
MCF7
  IC50: 30.5 nM
